T cruzi growth-1 – T. cruzi proliferation inhibition | T. cruzi beta-gal in NIH3T3, GalScreen luminescence, 90 h | inhibition, % at 8.34 µM | actives 5.9% (n = 77,000) | AID 624255;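 active means mean inhibition above about 93%, with at least 55% of replicates each passing it, limit read from the data, passing the limit was not always enough; inconclusive means only one of those two conditions holds; inactive means neither condition holds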
KDM4C inh – blocks human GASC-1 (KDM4C) demethylase activity; GST-KDM4C 2-372, H3K9me3 peptide, LANCE TR-FRET; inhibition, % at 12.5 µM; actives 0.15% (n = 96,000);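 active means mean replicate inhibition above about 25%, with at least 55% of replicates also reaching it, limit read from the data, passing the limit was not always enough; inconclusive means only one of those two conditions met; inactive means neither condition met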
Target sequence (Q9H3R0 2-372 limits assumed): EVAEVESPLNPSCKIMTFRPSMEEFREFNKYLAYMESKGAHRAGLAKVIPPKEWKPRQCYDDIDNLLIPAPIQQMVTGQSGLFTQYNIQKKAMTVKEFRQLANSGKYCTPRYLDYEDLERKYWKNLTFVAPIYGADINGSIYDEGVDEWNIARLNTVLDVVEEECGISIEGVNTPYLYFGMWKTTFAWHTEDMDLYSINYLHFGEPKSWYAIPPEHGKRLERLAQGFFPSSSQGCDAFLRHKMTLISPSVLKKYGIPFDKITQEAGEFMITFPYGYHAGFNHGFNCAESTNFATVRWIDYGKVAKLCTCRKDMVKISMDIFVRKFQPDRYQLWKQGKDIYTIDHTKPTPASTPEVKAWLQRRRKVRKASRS
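Test system – GST-tagged GASC-1 (JMJD2C) catalytic fragment, aa 2-372 · Medium – HEPES buffer, pH 7.5, plus ascorbate · Reagent – H3K9me3 peptide with Fe(II)/2OG · Compound – one test concentration per compound · Timing – 30 min reaction, 60 min detection, RT · Technique – TR-FRET with Eu antibody and ULight streptavidin, EDTA stop · Read-out basis – inhibition from TR-FRET ratio decrease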
Pf Dd2 inh – blocks growth of Plasmodium falciparum Dd2 parasites; P. falciparum Dd2 growth, SYBR Green, 72 h; active compounds read low; activity change, % at 10 µM; actives 2.3% (n = 94,000); AID 1159554; in the data active means activity change below about -80%; inconclusive means no clear call, values can overlap the other calls
IDH1 R132H inh – inhibitors of human IDH1 R132H. O75874. IDH1 R132H reductase, diaphorase/resazurin fluorescence, 60 min. inhibition, % at 10 µM. actives 0.18% (n = 70,000). AID 624101; in the data active means inhibition above about 34%; inconclusive means no clear call, values can overlap the other calls; inactive means below about 11%;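 further: 0% = DMSO and 100% = no enzyme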
T cruzi growth-2 – blocks T. cruzi growth in NIH3T3 host cells; T. cruzi beta-gal in NIH3T3, GalScreen luminescence, 90 h; shares compounds with T cruzi growth-1; actives 72% (n = 5,600); inhibition, % at 8.35 µM;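 active means mean replicate inhibition above about 95% and at least 55% of replicates individually reaching it, limit read from the data; inconclusive means only one of the two criteria is met; inactive means neither criterion is met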
T cruzi growth-3 – inhibitors of T. cruzi proliferation; T. cruzi beta-gal in NIH3T3, GalScreen luminescence, 90 h; AID 651740; actives 21% (n = 5,600); shares compounds with T cruzi growth-1; inhibition, % at 2.09 µM;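 active means mean inhibition above about 95%, with at least 55% of replicates also reaching it, limit read from the data; inconclusive means meets just one of the two conditions; inactive means meets neither condition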;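 further: plate controls were neutral control median for no effect and positive control median for full effect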
NIH3T3 tox – kills mouse NIH/3T3 fibroblasts; shares compounds with T cruzi growth-1; NIH/3T3 viability, CellTiter-Glo ATP luminescence, 90 h; cytotoxicity (signal decrease), % at 8.35 µM; actives 14% (n = 5,600); AID 651742;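 active means mean signal decrease across replicates above about 35% based on untreated-well scatter, with enough replicates individually passing, limit read from the data; inconclusive means no rule stated though some were filed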;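 further: 0% = median of neutral control wells and 100% = median of positive control wells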
NIH3T3 tox 2 – kills mouse NIH/3T3 fibroblasts; shares compounds with T cruzi growth-1; AID 651744; NIH/3T3 viability, CellTiter-Glo ATP luminescence, 90 h; inhibition, % at 24.9 µM; actives 56% (n = 5,600);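 active means mean loss of cell viability signal at or above a set limit, and enough replicates individually reaching it; inconclusive means meets only the mean limit or only the replicate share; inactive means meets neither condition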;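 further: 0% = median of neutral control wells and 100% = median of positive control wells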
The depositor's hits bear a star; ? = inconclusive; · = no result given. This is a sample that favours compounds with a hit; in the whole collection about 5.8% have one here.

SMILES	T cruzi growth-1	KDM4C inh	Pf Dd2 inh	IDH1 R132H inh	T cruzi growth-2	T cruzi growth-3	NIH3T3 tox	NIH3T3 tox 2
COc1ccc(S(=O)(=O)Nc2ccc3c(c2)C(=O)N([C@@H](C)CO)C[C@H](C)[C@@H](CN(C)S(=O)(=O)c2cccs2)OCCCC[C@@H](C)O3)cc1	109*	0	-74	0	103*	60	-7	6
Cc1ccc2nc(-c3ccc(NC(=O)COc4ccc([N+](=O)[O-])cc4)cc3)sc2c1	·	·	·	1	·	·	·	·
CCC(=O)N(C)C[C@H]1Oc2cc(C#CCC(C)C)ccc2S(=O)(=O)N([C@@H](C)CO)C[C@H]1C	50	-2	-5	-2	·	·	·	·
OC[C@H]1[C@H](c2ccc(-c3ccccc3)cc2)[C@@H]2CN(Cc3cncnc3)CCCCN12	107*	-1	-40	·	103*	94	23	34*
Cc1ccc(S(=O)(=O)N[C@@H]2C=C[C@@H](CC(=O)NC3CCCCC3)O[C@@H]2CO)cc1	-22	-1	-2	0	·	·	·	·
C[C@@H]1CN([C@H](C)CO)C(=O)c2cccc(NC(=O)c3ccncc3)c2O[C@H]1CN(C)Cc1ccc2c(c1)OCO2	98*	-2	-7	3	91	74	23	25
Cc1noc(C)c1S(=O)(=O)Nc1ccc2c(c1)CC(=O)N([C@H](C)CO)C[C@H](C)[C@@H](CN(C)Cc1ccc(Cl)c(Cl)c1)O2	100*	6	-13	0	106*	71	-3	104*
CNC[C@H]1Oc2cc(C#Cc3ccc(OC)cc3)ccc2S(=O)(=O)N([C@H](C)CO)C[C@@H]1C	109*	-1	-86*	-3	98*	?	39*	105*
O=C(C[C@@H]1CC[C@H]2[C@@H](COC[C@H](O)CN2Cc2ccc(Oc3ccccc3)cc2)O1)Nc1nccs1	193*	-2	-67	·	104*	36	-13	?
O=C(NCC1CC1)[C@@H]1[C@@H](CO)[C@@H]2Cn3c(ccc(-c4cccnc4)c3=O)[C@@H]2N1C(=O)NC1CCCC1	?	3	2	·	-1	32	-6	15
CC(C)CC#Cc1ccc2c(c1)O[C@@H](CN(C)C(=O)c1ccccc1)[C@@H](C)CN([C@H](C)CO)S2(=O)=O	·	-6	-56	0	·	·	·	·
C[C@H](CO)N1C[C@H](C)[C@H](CN(C)S(=O)(=O)c2cccc(F)c2)Oc2ncc(C#CC3CC3)cc2C1=O	-5	-2	-28	·	·	·	·	·
O=C(C[C@H]1C=C[C@@H](NC(=O)c2cccnc2)[C@H](CO)O1)NCc1ccncn1	·	0	11	·	·	·	·	·
Cc1cc(Nc2ccccc2NC(=O)c2ccc([N+](=O)[O-])cc2)n(-c2ccccc2)n1	·	·	·	0	·	·	·	·
C[C@H]1CN([C@@H](C)CO)S(=O)(=O)c2ccc(-c3ccncc3)cc2O[C@@H]1CN(C)C(=O)c1cccc(F)c1	114*	0	-59	0	92	67	8	?
CCC(=O)N1CC2(C1)[C@@H](c1ccccc1)[C@@H](CO)N2Cc1cc(F)ccc1F	·	-1	-16	·	·	·	·	·
Cc1cccc(-c2ccc([C@H]3[C@@H](CO)N4CCCCN(Cc5cncnc5)C[C@@H]34)cc2)c1	106*	2	7	·	95*	85	37*	102*
COCC#Cc1ccc2c(c1)O[C@@H](CN(C)C(=O)c1ccccc1F)[C@@H](C)CN([C@@H](C)CO)S2(=O)=O	71	-1	-41	0	·	·	·	·
Cc1ccc(S(=O)(=O)N(C)C[C@H]2OCCCC[C@@H](C)Oc3ccc(NS(=O)(=O)c4ccccc4)cc3C(=O)N([C@H](C)CO)C[C@H]2C)cc1	?	-1	-83*	·	101*	73	4	-5
C[C@H](CO)N1C[C@H](C)[C@H](CN(C)C(=O)Nc2cc(F)ccc2F)Oc2cc(C#CC3CC3)ccc2S1(=O)=O	117*	-3	-64	·	112*	45	4	25
O=S(=O)(Cc1ccccc1)N1CCCCN2[C@H](C1)[C@H](c1ccc(-c3ccc(F)cc3)cc1)[C@@H]2CO	110*	0	7	·	101*	41	14	105*
O=S(=O)(Cc1ccccc1)N1CCCCN2[C@H](C1)[C@@H](c1ccc(-c3ccc(F)cc3)cc1)[C@@H]2CO	86	-3	1	·	·	·	·	·
C[C@@H]1CCCCO[C@@H](CN(C)S(=O)(=O)c2cccs2)[C@@H](C)CN([C@@H](C)CO)C(=O)c2cc(NC(=O)Nc3ccccc3)ccc2O1	54	-1	·	·	·	·	·	·
C[C@@H]1CCCCO[C@H](CN(C)Cc2ccc(C(F)(F)F)cc2)[C@H](C)CN([C@@H](C)CO)C(=O)c2cc(NC(=O)Nc3ccccc3)ccc2O1	77	-2	-76	·	·	·	·	·
CC(C)CC#Cc1cnc2c(c1)C(=O)N([C@@H](C)CO)C[C@@H](C)[C@@H](CN(C)C(=O)C1CCCCC1)O2	48	0	0	0	·	·	·	·
SMILES	T cruzi growth-1	KDM4C inh	Pf Dd2 inh	IDH1 R132H inh	T cruzi growth-2	T cruzi growth-3	NIH3T3 tox	NIH3T3 tox 2
C[C@@H]1CCCCO[C@@H](CN(C)CC2CCCCC2)[C@H](C)CN([C@@H](C)CO)C(=O)c2cc(NC(=O)NC3CCCCC3)ccc2O1	99*	-2	-56	3	109*	73	-5	106*
OC[C@@H]1[C@H](c2ccc(-c3ccc(F)cc3)cc2)[C@H]2CN(Cc3ccncc3)CCCCN12	108*	3	-57	·	92	70	?	104*
CC(=O)c1ccc(NC(=O)CSc2nnc3c4ccccc4n(C)c3n2)cc1	·	·	·	0	·	·	·	·
COC(=O)C[C@H]1C[C@@H]2c3cc(NC(=O)Nc4ccc(C(F)(F)F)cc4)ccc3O[C@@H]2[C@@H](CO)O1	104*	-3	-37	2	108*	30	10	25*
C/C=C/c1ccc2c(c1)O[C@H](CN(C)Cc1cccnc1)[C@H](C)CN([C@H](C)CO)S2(=O)=O	39	-1	9	0	·	·	·	·
C[C@H](CO)N1C[C@H](C)[C@H](CN(C)C(=O)Nc2ccc(C(F)(F)F)cc2)OCCCC[C@H](C)Oc2ccc(NS(=O)(=O)c3cccs3)cc2C1=O	97*	1	-20	7	97*	105*	-2	1
C[C@H]1CCCCO[C@@H](CN(C)Cc2ccc(C(F)(F)F)cc2)[C@@H](C)CN([C@@H](C)CO)C(=O)c2cc(NC(=O)C3CCCCC3)ccc2O1	?	-1	-52	·	98*	95	23	26*

Source: PubChem BioAssay
